Data from ChEMBL document CHEMBL1122780, “Trequinsin, a potent new antihypertensive vasodilator in the series of 2-(arylimino)-3-alkyl-9,10-dimethoxy-3,4,6,7-tetrahydro-2H-py rim ido [6,1-a]isoquinolin-4-ones” (J Med Chem, 1984).

Experiments:
Felis catus [1] = test: Percent hypotension was determined in cats after administering 10 ug/kg intravenously; type: functional
Method in brief: (§1)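 Cats (2.5–4.0 kg, either sex) under ether, maintained on chloralose 70 mg/kg iv. Dosing by femoral vein catheter at 10, 25 or 50 µg/kg. Records initial BP, peak fall in mean arterial pressure, percent hypotension and response duration. Mean ± SEM, five experiments per dose.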

Oryctolagus cuniculus [2] = test: Hypotensive activity of compound was evaluated by measuring fall in blood pressure in rabbits after administering 50 ug/kg intravenously; type: functional
Method in brief: (§2)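 Anesthetized rabbits. Dosing by femoral vein catheter at 10, 25 or 50 µg/kg. Records initial BP, maximal fall in mean arterial pressure, percent hypotension and duration of hypotension. Mean ± SEM, 6–7 experiments per dose.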

Canis familiaris [3] = test: Hypotensive activity of compound was evaluated by measuring fall in blood pressure in dogs after administering 100 ug/kg intravenously; type: functional, Canis lupus familiaris
Method in brief: (§3)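 Mongrel dogs (10–16 kg, either sex) anesthetized with pentobarbitone sodium 35 mg/kg iv. Dosing by femoral vein catheter at 25, 50 or 100 µg/kg. Records initial BP, maximal fall in mean arterial pressure, percent hypotension and duration. Mean ± SEM, 3–8 experiments per dose.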

Felis catus [4] = test: Hypotensive activity of compound was evaluated by measuring initial blood pressure in cats after administering 50 ug/kg intravenously; type: functional; method in brief: as §1
Oryctolagus cuniculus [5] = test: Duration for hypotensive action in rabbits after administering 25 ug/kg intravenously; type: functional; method in brief: as §2
Felis catus [6] = test: Duration for hypotensive action in cats after administering 25 ug/kg intravenously; type: functional; method in brief: as §1
Canis familiaris [7] = test: Hypotensive activity of compound was evaluated by measuring initial blood pressure in dogs after administering 100 ug/kg intravenously; type: functional, Canis lupus familiaris; method in brief: as §3
Felis catus [8] = test: Hypotensive activity of compound was evaluated by measuring initial blood pressure in cats after administering 25 ug/kg intravenously; type: functional; method in brief: as §1
Canis familiaris [9] = test: Hypotensive activity of compound was evaluated by measuring initial blood pressure in dogs after administering 25 ug/kg intravenously; type: functional, Canis lupus familiaris; method in brief: as §3
Felis catus [10] = test: Hypotensive activity of compound was evaluated by measuring initial blood pressure in cats after administering 10 ug/kg intravenously; type: functional; method in brief: as §1
Felis catus [11] = test: Blood pressure lowering activity in anesthetized cats after intravenous administration of […] of compound; type: functional
Rattus norvegicus [12] = test: Difference in systolic blood pressure of SH rats observed prior to the first application and 2 hr after the fifth application at the oral dose of 5 mg/kg was expressed as Delta BP; type: functional, Artery
Method in brief: (§4)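 Male spontaneously hypertensive rats (Wistar–Okamoto, 250–300 g, 12–16 weeks), conscious. Dosed orally once daily for 5 days in 0.9% NaCl or 0.5% carboxymethylcellulose (10 mL/kg); vehicle control group. Rats warmed at 37–38 °C for 10 min, then systolic pressure taken by tail-cuff (piezoelectric pulse detection). ΔBP = pre-first-dose minus 2 h after fifth dose; mean ± SEM, six animals.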

Oryctolagus cuniculus [13] = test: Hypotensive activity of compound was evaluated by measuring fall in blood pressure in rabbits after administering 25 ug/kg intravenously; type: functional; method in brief: as §2
Oryctolagus cuniculus [14] = test: Percent hypotension was determined in rabbits after administering 10 ug/kg intravenously; type: functional; method in brief: as §2
Felis catus [15] = test: Hypotensive activity of compound was evaluated by measuring fall in blood pressure in cats after administering 10 ug/kg intravenously; type: functional; method in brief: as §1
Felis catus [16] = test: Percent hypotension was determined in cats after administering 25 ug/kg intravenously; type: functional; method in brief: as §1
Felis catus [17] = test: Hypotensive activity of compound was evaluated by measuring fall in blood pressure in cats after administering 50 ug/kg intravenously; type: functional; method in brief: as §1
Canis familiaris [18] = test: Hypotensive activity of compound was evaluated by measuring fall in blood pressure in dogs after administering 50 ug/kg intravenously; type: functional, Canis lupus familiaris; method in brief: as §3
Oryctolagus cuniculus [19] = test: Duration for hypotensive action in rabbits after administering 50 ug/kg intravenously; type: functional; method in brief: as §2
Canis familiaris [20] = test: Duration for hypotensive action in dogs after administering 100 ug/kg intravenously; type: functional, Canis lupus familiaris; method in brief: as §3
[21] = Compound was tested for toxicity in mice after intraperitoneal administration; type: organism-based; details: mouse, in vivo, ip
Method in brief: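 Mice (18–22 g), either sex. Compound dissolved in distilled water or suspended in 0.5% (carboxymethyl)cellulose and given ip at 10, 30, 100, 300 and 1000 mg/kg, 1 mL/100 g body weight. Animals observed for 48 h; approximate LD50 calculated by the Campbell and Richter method.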

Felis catus [22] = test: Dose estimated to produce 25 mm Hg fall in mean systemic blood pressure of anesthetized cat at 10 min after administration; type: functional
Oryctolagus cuniculus [23] = test: Duration for hypotensive action in rabbits after administering 10 ug/kg intravenously; type: functional; method in brief: as §2
Canis familiaris [24] = test: Duration for hypotensive action in dogs after administering 50 ug/kg intravenously; type: functional, Canis lupus familiaris; method in brief: as §3
Oryctolagus cuniculus [25] = test: Hypotensive activity of compound was evaluated by measuring initial blood pressure in rabbits after administering 10 ug/kg intravenously; type: functional; method in brief: as §2
Felis catus [26] = test: Duration for hypotensive action in cats after administering 50 ug/kg intravenously; type: functional; method in brief: as §1
Oryctolagus cuniculus [27] = test: Hypotensive activity of compound was evaluated by measuring initial blood pressure in rabbits after administering 50 ug/kg intravenously; type: functional; method in brief: as §2
Oryctolagus cuniculus [28] = test: Hypotensive activity of compound was evaluated by measuring initial blood pressure in rabbits after administering 25 ug/kg intravenously; type: functional; method in brief: as §2
Felis catus [29] = test: Hypotensive activity of compound was evaluated by measuring fall in blood pressure in cats after administering 25 ug/kg intravenously; type: functional; method in brief: as §1
Felis catus [30] = test: Duration for hypotensive action in cats after administering 10 ug/kg intravenously; type: functional; method in brief: as §1
Canis familiaris [31] = test: Percent hypotension was determined in dogs after administering 25 ug/kg intravenously; type: functional, Canis lupus familiaris; method in brief: as §3
Canis familiaris [32] = test: Percent hypotension was determined in dogs after administering 100 ug/kg intravenously; type: functional, Canis lupus familiaris; method in brief: as §3
Oryctolagus cuniculus [33] = test: Hypotensive activity of compound was evaluated by measuring fall in blood pressure in rabbits after administering 10 ug/kg intravenously; type: functional; method in brief: as §2
Canis familiaris [34] = test: Hypotensive activity of compound was evaluated by measuring initial blood pressure in dogs after administering 50 ug/kg intravenously; type: functional, Canis lupus familiaris; method in brief: as §3
Canis familiaris [35] = test: Percent hypotension was determined in dogs after administering 50 ug/kg intravenously; type: functional, Canis lupus familiaris; method in brief: as §3
Canis familiaris [36] = test: Duration for hypotensive action in dogs after administering 25 ug/kg intravenously; type: functional, Canis lupus familiaris; method in brief: as §3
Felis catus [37] = test: Percent hypotension was determined in cats after administering 50 ug/kg intravenously; type: functional; method in brief: as §1
Canis familiaris [38] = test: Hypotensive activity of compound was evaluated by measuring fall in blood pressure in dogs after administering 25 ug/kg intravenously; type: functional, Canis lupus familiaris; method in brief: as §3
Oryctolagus cuniculus [39] = test: Percent hypotension was determined in rabbits after administering 50 ug/kg intravenously; type: functional; method in brief: as §2
Oryctolagus cuniculus [40] = test: Percent hypotension was determined in rabbits after administering 25 ug/kg intravenously; type: functional; method in brief: as §2
Felis catus [41] = test: Dose estimated to produce a fall in mean blood pressure of anesthetized cat at 10 min after administration; type: functional
Method in brief: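 Cats (2.5–4.0 kg, either sex), ether induction, chloralose 70 mg/kg iv maintenance. Compound in distilled water or propylene glycol given via femoral vein at 0.01–10 mg/kg. Fall in mean arterial pressure read 10 min post-dose; ED25 (dose for 25 mmHg fall) calculated from log dose–response curve.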

Rattus norvegicus [42] = species: Rattus norvegicus; test: Delta BP refers to difference in systolic blood pressure of SH rats; type: functional, Artery; method in brief: as §4
Rattus norvegicus [43] = test: Difference in systolic blood pressure of SH rats observed prior to the first application and 2 hr after the fifth application at the oral dose of 25 mg/kg was expressed as Delta BP; type: functional, Artery; method in brief: as §4
Rattus norvegicus [44] = species: Rattus norvegicus; test: Evaluated for antihypertensive activity in hypertensive(SH) rat

COc1cc2c(cc1OC)-c1c/c(=N\c3c(C)cc(C)cc3C)n(C)c(=O)n1CC2.Cl [TREQUINSIN HYDROCHLORIDE]
Hypotension (Felis catus [1]): 16.8% | BP (Oryctolagus cuniculus [2]): 24.2 mmHg | BP (Canis familiaris [3]): 56.1 mmHg | BP (Felis catus [4]): 125 mmHg | Duration (Oryctolagus cuniculus [5]): 57.8 min | Duration (Felis catus [6]): 45 min | BP (Canis familiaris [7]): 168.3 mmHg | BP (Felis catus [8]): 116 mmHg | BP (Canis familiaris [9]): 168.8 mmHg | BP (Felis catus [10]): 110 mmHg | ED25 (Felis catus [11]): 0.025 mg/kg | Delta blood pressure (Rattus norvegicus [12]): -41 mmHg | BP (Oryctolagus cuniculus [13]): 26.4 mmHg | Hypotension (Oryctolagus cuniculus [14]): 18.6% | BP (Felis catus [15]): 17 mmHg | Hypotension (Felis catus [16]): 23.4% | BP (Felis catus [17]): 34.2 mmHg | BP (Canis familiaris [18]): 40.8 mmHg | Duration (Oryctolagus cuniculus [19]): 70 min | Duration (Canis familiaris [20]): 140 min | LD50 [21]: 150 mg/kg | ED25 (Felis catus [22]): 0.025 mg/kg | Duration (Oryctolagus cuniculus [23]): 20.7 min | Duration (Canis familiaris [24]): 98.3 min | BP (Oryctolagus cuniculus [25]): 93.8 mmHg | Duration (Felis catus [26]): 82.5 min | BP (Oryctolagus cuniculus [27]): 84.2 mmHg | BP (Oryctolagus cuniculus [28]): 89.6 mmHg | BP (Felis catus [29]): 25.8 mmHg | Duration (Felis catus [30]): 16 min | Hypotension (Canis familiaris [31]): 22.9% | Hypotension (Canis familiaris [32]): 33.7% | BP (Oryctolagus cuniculus [33]): 17.4 mmHg | BP (Canis familiaris [34]): 163.3 mmHg | Hypotension (Canis familiaris [35]): 25.4% | Duration (Canis familiaris [36]): 50 min | Hypotension (Felis catus [37]): 28.6% | BP (Canis familiaris [38]): 37.5 mmHg | Hypotension (Oryctolagus cuniculus [39]): 28.5% | Hypotension (Oryctolagus cuniculus [40]): 29.9%

COc1cc2c(cc1OC)-c1cc(N(C)c3c(F)cccc3F)nc(=O)n1CC2
ED25 (Felis catus [41]): 0.03 mg/kg | ED25 (Felis catus [22]): 6 mg/kg | Delta blood pressure (Rattus norvegicus [42]): 0 mmHg | Delta blood pressure (Rattus norvegicus [43]): 0 mmHg | Antihypertensive activity (Rattus norvegicus [44]): 10 mg/kg
